Activity calls are given as the source filed them. The rule behind the calls is not given here.
Columns and labels:
Plasmodium falciparum [1] = assay: Antimalarial activity against chloroquine-resistant Plasmodium falciparum W2 infected in human erythrocytes after 48 hrs by YOYO-1 dye based flow cytometric analysis; type: functional, cell-based; details: W2, 48 h
How it was run: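 P. falciparum W2 cultures were exposed to the compound for 48 h, with artemisinin and chloroquine as reference controls. IC50 was taken from two independent replicates.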

Plasmodium falciparum [2] = assay: Antimalarial activity against Plasmodium falciparum 3D7 0087/N9 infected in NOD/SCID IL2R gamma null mouse assessed as decrease in parasitemia at 1 to 100 mg/kg up to 7 days post infection; type: functional, organism-based
How it was run: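 The P. falciparum 3D70087/N9 strain grew in the peripheral blood of NODscidIL2Rγnull mice engrafted with human erythrocytes. Compounds were given orally once a day for four consecutive days.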

Plasmodium falciparum [3] = assay: Antimalarial activity against intraerythrocytic stage of Plasmodium falciparum assessed as time required for maximal killing effect at 10 times IC50 preincubated for 24 hrs followed by [3H]-hypoxanthine addition measured after 24 hrs by scintillation counting method; type: functional
How it was run: (§1)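 In vitro P. falciparum parasite reduction ratio assay run at 10×, 30× and 100× IC50. Derived parameters: lag phase (time to maximal killing), PRR (parasites killed per life cycle) and PCT99.9% (time to clear 99.9% of the initial parasite population).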

Plasmodium falciparum [4] = assay: Antimalarial activity against intraerythrocytic stage of Plasmodium falciparum assessed as parasite reduction ratio at 10 times IC50 preincubated for 24 hrs followed by [3H]-hypoxanthine addition measured after 24 hrs by scintillation counting method; type: functional; how it was run: as §1
Plasmodium falciparum [5] = assay: Antimalarial activity against intraerythrocytic stage of Plasmodium falciparum assessed as time required to clear 99.9% of initial parasite population at 10 times IC50 preincubated for 24 hrs followed by [3H]-hypoxanthine addition measured after 24 hrs by scintillation counting method; type: functional; how it was run: as §1
Salmonella typhimurium [6] = assay: Genotoxicity in Salmonella typhimurium TA98 assessed as number of rrevertants per plate at 2 ug/plate in presence of rat liver S9 fraction by Ames test (reference value: 19 +/- 8); type: toxicity; details: salmonella enterica subsp. enterica serovar typhimurium
Salmonella typhimurium [7] = assay: Genotoxicity in Salmonella typhimurium TA100 assessed as number of revertants per plate at 2 ug/plate in presence of rat liver S9 fraction by Ames test (reference value: 141 +/- 1); type: toxicity; details: salmonella enterica subsp. enterica serovar typhimurium
How it was run: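 TA100 positive control under S9 activation: 2-aminoanthracene at 2.0 μg/plate, plate incorporation, average revertants per plate.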

Salmonella typhimurium [8] = assay: Genotoxicity in Salmonella typhimurium TA1535 assessed as number of revertants per plate at 2 ug/plate in presence of rat liver S9 fraction by Ames test (reference value: 10); type: toxicity; details: salmonella enterica subsp. enterica serovar typhimurium
Salmonella typhimurium [9] = assay: Genotoxicity in Salmonella typhimurium TA1537 assessed as number of revertants per plate at 2 ug/plate in presence of rat liver S9 fraction by Ames test (reference value: 11 +/- 4); type: toxicity; details: salmonella enterica subsp. enterica serovar typhimurium
Escherichia coli [10] = assay: Genotoxicity in Escherichia coli WP2uvrA assessed as number of revertants per plate at 15 ug/plate in presence of rat liver S9 fraction by Ames test (reference value: 42 +/- 6); type: toxicity
Salmonella typhimurium [11] = assay: Genotoxicity in Salmonella typhimurium TA1537 assessed as number of revertants per plate at 75 ug/plate in absence of rat liver S9 fraction by Ames test (reference value: 19 +/- 9); type: toxicity; details: salmonella enterica subsp. enterica serovar typhimurium
Plasmodium berghei = assay: Antimalarial activity against Plasmodium berghei infected in Swiss Webster mouse assessed as mouse survival rate at 30 mg/kg administered once daily via oral gavage for 4 consecutive days beginning 1 hr after infection measured from day 4 to day 20 post infection relative to control; type: functional
How it was run: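 P. berghei-infected erythrocytes taken from a previously infected mouse were injected intraperitoneally. Oral dosing, once daily for 4 consecutive days, began 1 h after infection, in polyethylene glycol 300/propylene glycol/water (55/25/20 by weight). Chloroquine at 30 mg/kg was the positive control, with a vehicle-only group. Percent survival was recorded daily from day 4 to day 20.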

Plasmodium falciparum [12] = assay: Antimalarial activity against Plasmodium falciparum 3D7 0087/N9 infected in NOD/SCID IL2R gamma null mouse assessed as decrease in parasitemia at 2.5 to 50 mg/kg up to 7 days post infection; type: functional, organism-based
How it was run: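 Human-erythrocyte-engrafted NODscidIL2Rγnull mice carrying P. falciparum Pf3D70087/N9 in peripheral blood; compound given orally once daily for four consecutive days.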

Salmonella typhimurium [13] = assay: Genotoxicity in Salmonella typhimurium TA98 assessed as number of revertants per plate at 1 ug/plate in absence of rat liver S9 fraction by Ames test (reference value: 14 +/- 6); type: toxicity; details: salmonella enterica subsp. enterica serovar typhimurium
Plasmodium falciparum [14] = assay: Antimalarial activity against Plasmodium falciparum NF54 infected in human erythrocytes assessed as reduction in [3H]-hypoxanthine incorporation preincubated for 24 hrs followed by [3H]-hypoxanthine addition measured after 24 hrs by scintillation counting method; type: functional, cell-based
Plasmodium falciparum [15] = assay: Antimalarial activity against Plasmodium falciparum K1 infected in human erythrocytes assessed as reduction in [3H]-hypoxanthine incorporation preincubated for 24 hrs followed by [3H]-hypoxanthine addition measured after 24 hrs by scintillation counting method; type: functional, cell-based
Plasmodium falciparum [16] = assay: Antimalarial activity against Plasmodium falciparum T9/94 infected in human erythrocytes assessed as reduction in [3H]-hypoxanthine incorporation preincubated for 24 hrs followed by [3H]-hypoxanthine addition measured after 24 hrs by scintillation counting method; type: functional, cell-based
Plasmodium falciparum [17] = assay: Antimalarial activity against Plasmodium falciparum HB3 infected in human erythrocytes assessed as reduction in [3H]-hypoxanthine incorporation preincubated for 24 hrs followed by [3H]-hypoxanthine addition measured after 24 hrs by scintillation counting method; type: functional, cell-based
Plasmodium falciparum [18] = assay: Antimalarial activity against Plasmodium falciparum TM90C2A infected in human erythrocytes assessed as reduction in [3H]-hypoxanthine incorporation preincubated for 24 hrs followed by [3H]-hypoxanthine addition measured after 24 hrs by scintillation counting method; type: functional, cell-based
Plasmodium falciparum [19] = assay: Antimalarial activity against Plasmodium falciparum TM90C2B infected in human erythrocytes assessed as reduction in [3H]-hypoxanthine incorporation preincubated for 24 hrs followed by [3H]-hypoxanthine addition measured after 24 hrs by scintillation counting method; type: functional, cell-based
Plasmodium falciparum [20] = assay: Antimalarial activity against Plasmodium falciparum Dd2 infected in human erythrocytes assessed as reduction in [3H]-hypoxanthine incorporation preincubated for 24 hrs followed by [3H]-hypoxanthine addition measured after 24 hrs by scintillation counting method; type: functional, cell-based
Plasmodium falciparum [21] = assay: Antimalarial activity against Plasmodium falciparum V1/S infected in human erythrocytes assessed as reduction in [3H]-hypoxanthine incorporation preincubated for 24 hrs followed by [3H]-hypoxanthine addition measured after 24 hrs by scintillation counting method; type: functional, cell-based
Escherichia coli [22] = assay: Genotoxicity in Escherichia coli WP2uvrA assessed as number of revertants per plate at 1000 ug/plate in absence of rat liver S9 fraction by Ames test (reference value: 45 +/- 9); type: toxicity

In the case of `C[C@@H]1CC[C@H]2[C@@H](C)C(=O)O[C@@H]3O[C@@]4(C)CC[C@@H]1[C@]32OO4` [ARTEMISININ], the IC50 (Plasmodium falciparum [1]) is reported as 0.006 µM, the Activity (Plasmodium falciparum [2]) is reported as “Active” and the Time (Plasmodium falciparum [3]) is reported as 0 h. For the same compound, the “log(ratio)” value (Plasmodium falciparum [4]) was over 4.8 and the T99.9% (Plasmodium falciparum [5]) was under 24 h.

In the case of `Nc1ccc2cc3ccccc3cc2c1` [2-AMINOANTHRACENE], the Activity (Salmonella typhimurium [6]) is reported as 524, the Activity (Salmonella typhimurium [7]) is reported as 550 and the Activity (Salmonella typhimurium [8]) is reported as 163. For the same compound, the Activity (Salmonella typhimurium [9]) was 82 and the Activity (Escherichia coli [10]) was 311.

Compound `Nc1c2ccccc2nc2ccccc12` [AMINACRINE] has an Activity (Salmonella typhimurium [11]) of 430.

In the case of `CCN(CC)CCCC(C)Nc1ccnc2cc(Cl)ccc12` (stereo not drawn) [CHLOROQUINE], the survival at 30 mg/kg (Plasmodium berghei) is reported as 100%, the Activity (Plasmodium falciparum [12]) is reported as “Active” and the Time (Plasmodium falciparum [3]) is reported as 0 h. For the same compound, the T99.9% (Plasmodium falciparum [5]) was 34 h.

For `O=[N+]([O-])c1ccc2c(c1)Cc1ccccc1-2` [2-NITROFLUORENE], the Activity (Salmonella typhimurium [13]) was 162.

Compound `CCc1nc(N)nc(N)c1-c1ccc(Cl)cc1` [PYRIMETHAMINE] has an IC50 (Plasmodium falciparum [14]) of 0.045 µM, an IC50 (Plasmodium falciparum [15]) of over 20 µM and an IC50 (Plasmodium falciparum [16]) of 0.038 µM. It also gave an IC50 (Plasmodium falciparum [17]) of 3.38 µM, an IC50 (Plasmodium falciparum [18]) of over 20 µM and an IC50 (Plasmodium falciparum [19]) of over 20 µM. For the same compound, the IC50 (Plasmodium falciparum [20]) was over 20 µM, the IC50 (Plasmodium falciparum [21]) was over 20 µM and the Time (Plasmodium falciparum [3]) was 24 h. For the same compound, the “log(ratio)” value (Plasmodium falciparum [4]) was 2.9 and the T99.9% (Plasmodium falciparum [5]) was 61 h.

`COS(C)(=O)=O` [METHANESULFONIC ACID METHYL ESTER] was tested, and the Activity (Escherichia coli [22]) was 357.

From ChEMBL document CHEMBL4038305, “Benzoxaborole Antimalarial Agents. Part 5. Lead Optimization of Novel Amide Pyrazinyloxy Benzoxaboroles and Identification of a Preclinical Candidate” (J Med Chem, 2017)
